# STAT1 activator: STAT1 signaling activation; activation (% of control), % at 5.5 µM; NIH 3T3 STAT1-luciferase reporter, IFN-gamma, luminescence; 100% = IFN-gamma alone, no compound; actives 2.6% (n = 200,000);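 active = activation above the screen-wide mean activation plus 3 SD, cut at about 130% in these data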;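 note: raw ratio to IFN-gamma control signal so 100% means no change and 0% no light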
# APP 5'UTR act: APP 5'UTR luciferase reporter activation. SH-SY5Y APP 5'UTR luciferase reporter, luminescence; zero percent = DMSO vehicle wells. activation, % at 2 µM. actives 1% (n = 190,000);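 active = activation above a set limit, based on mean plus 3 SD of controls, cut at about 140% in these data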
# STAT1 blocker: STAT1 signaling inhibition; NIH 3T3 STAT1-luciferase reporter, IFN-gamma, luminescence; inhibition, % at 5.5 µM; actives 0.35% (n = 200,000); AID 920;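 active = inhibition above a set limit, the mean inhibition across all tested compounds plus 3 SD, cut at about 34% in these data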;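 note: 0% = IFN-gamma with DMSO and 100% = IFN-gamma with 300 µM nifuroxazide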
# STAT3 blocker: reduces IL-6 driven STAT3 reporter signal; actives 0.89% (n = 190,000); inhibition, % at 5.5 µM; U3A cells, IL-6 STAT3-luciferase reporter, luminescence; host cell line lacks STAT1;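 active = inhibition above the mean inhibition across all screened compounds plus 3 SD, cut at about 44% in these data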;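 note: 0% = DMSO only wells and 100% = 100 µM nifuroxazide control wells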
# STAT3 act: STAT3 signaling activation. activation (% of control), % at 5.6 µM. U3A cells, IL-6 STAT3-luciferase reporter, luminescence; 100% = signal with IL-6 EC80 alone. AID 871. actives 0.91% (n = 190,000);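 active = activation above the screen-wide mean of compound activation plus 3 SD, cut at about 130% in these data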;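 note: 0% = background luminescence of wells with medium and substrate only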
#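 Test system: human U3A cells carrying STAT3-luciferase construct; control set: IL-6-only wells as 100% reference; timing: compound pre-incubation 1 h before IL-6, then 6 h stimulation at 37 °C; also added: IL-6 stimulus at 33 ng/mL final; evaluation: % activation versus median of IL-6-stimulated wells; detection: reporter luminescence signal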
# NF-kB neuron act: raises NF-kB expression in human neuronal cells; NF-kB reporter expression; active compounds read high; fold change at 12.5 µM; actives 1.6% (n = 190,000); AID 1239; in the data active = fold change above about 3.3
# * hit, by the source's call; . = no result given. In the library only some 4.9% were active in any assay of this set; here they are far more common.
SMILES,STAT1 activator,APP 5'UTR act,STAT1 blocker,STAT3 blocker,STAT3 act,NF-kB neuron act
COCCNc1c(-c2cc3ccc(C)c(C)c3[nH]c2=O)nc2ccccn12,130*,121,-34,10,93,2.2
Cn1cc(C(=O)Nc2ccc(F)c(Cl)c2)cn1,109,17,-10,9,96,1.5
Oc1ccc(-c2nnc(SCC3CCCCC3)o2)cc1,119,111,-21,12,98,4.9*
Cc1nc(N2CCOCC2)sc1C=O,105,9,-7,1,105,0.94
CCOC(=O)N1CCN(S(=O)(=O)c2cc(OCC(=O)NC3CCCCC3)c(C)cc2Cl)CC1,87,-25,14,6,97,0.51
O=C(CCS(=O)(=O)c1ccccc1)Nc1cccc2c1C(=O)NC2=O,95,-9,3,11,95,1
Nc1nc(-c2ccc3c(c2)CCO3)cs1,125,45,-27,-5,110,1.7
Cc1cc(NC(=O)CSc2ncnc3c2cnn3-c2cccc(Cl)c2)no1,108,5,-10,2,105,0.98
CCC(C)c1ccc(NC(=O)c2cccs2)cc1 (stereo not drawn),130*,150*,-33,36,73,11*
Cc1ccc(NC(=O)Nc2ccc3c(c2)OCO3)nc1,149*,103,-52,4,97,4*
Cc1csc(NC(=O)C2CCCO2)n1 (stereo not drawn),99,0,1,0,104,0.92
COCC(=O)Nc1cc(C(=O)Nc2ccccc2)ccc1Cl,97,29,1,16,91,1.6
CC1(C)Cc2nc3sc4c(SCC(=O)NCc5ccco5)ncnc4c3cc2CO1,124,12,-26,6,97,1.6
Cc1ccc(NC(=O)N/C=C/c2ccc(Cl)cc2)cc1,128,-7,-31,11,97,1.3
O=C(N/N=C/c1ccccn1)c1cc([N+](=O)[O-])cc([N+](=O)[O-])c1,129*,-5,-33,6,96,0.8
CCc1ccc(OCC(=O)Nc2ccc(-c3cc4ccccc4oc3=O)c(OC)c2)cc1,96,-11,4,10,92,1.1
O=C(CSCc1ccc(Cl)cc1)NCc1ccccn1,99,2,2,3,95,0.94
O=C(CCN1C(=O)c2ccccc2C1=O)Nc1ccc(-c2cn3ccsc3n2)cc1,114,11,-16,19,87,1.6
Cc1cc(N2CCCCC2)n2ncc(-c3ccccc3)c2n1,111,217*,-12,48*,63,1.2
CC(C)(C)NC(=O)C[n+]1ccc(C(N)=O)cc1,92,6,7,0,102,6.2*
CC(C)c1ccc(/C=C/C(=O)N2CCCCCC2)cc1,101,16,-1,19,86,1.9
CC1(C)CC(=O)C(C=Nc2cccnc2/N=C/C2=C(O)CC(C)(C)CC2=O)=C(O)C1,113,30,-15,-1,103,0.97
Cc1c(-c2ccc(Cl)cc2)oc(=O)c2c(N)n(-c3ccccc3)nc12,113,-8,-14,11,91,1.1
Cc1ccc(Nc2nc(=O)c3cccnc3s2)cc1,137*,68,-41,-47,144*,4.3*
COCCn1c(N)c(N(Cc2ccccc2)C(=O)c2oc3ccccc3c2C)c(=O)[nH]c1=O,102,7,-4,-23,122,0.35
SMILES,STAT1 activator,APP 5'UTR act,STAT1 blocker,STAT3 blocker,STAT3 act,NF-kB neuron act
Cn1cc([N+](=O)[O-])c(C(=O)Nc2ccc(C3CCCCC3)cc2)n1,116,27,-19,24,84,3.7*
CCC(CC)NC(=O)COC(=O)c1ccc(NS(=O)(=O)c2ccc3c(c2)OCCO3)cc1,102,11,-2,4,97,1.5
c1cn2cc(CSC3CCCCC3)nc2s1,134*,99,-37,-4,103,2.7
CCN(CC)c1ccc(NC(=S)NC(=O)c2ccco2)cc1,142*,97,-48,2,100,1.6
O=C(c1ccco1)N1CCN(C(=O)c2cc(-c3ccccn3)nc3ccc(Cl)cc23)CC1,101,5,-1,-38,135*,0.47
O=C1N(CN2CCN(c3cccc(Cl)c3)CC2)c2ccccc2C12OCCCO2,83,-9,18,20,88,1.1
CNc1nc(N(C)C)nc(N(C)C)n1,94,5,6,-39,136*,1.3
COc1ccc(Nc2nc(N)nc(CSC(=S)N3CCOCC3)n2)cc1,142*,12,-49,-10,113,1.8
O=C(CCS(=O)(=O)c1ccccc1)Nc1cccc(-c2nc3ccccc3s2)c1,114,111,-16,9,91,3.7*
O=C(CNC(=S)N(Cc1ccccc1)Cc1ccccc1F)NCCc1ccc(Cl)cc1,104,-11,-6,-13,112,1.1
COc1ccc(NC(=S)Nc2ncccc2C)cc1OC,131*,39,-36,22,86,1.9
Nc1ccccc1SC1CC(=O)N(Cc2ccccc2)C1=O (stereo not drawn),93,4,6,6,100,1.1
Cc1ccc(-n2nc3ccc(N)cc3n2)cc1,150*,7,-52,1,102,2.7
CCn1cc(C(=O)N2CCc3ccccc32)c(=O)c2cc(S(=O)(=O)N3CCCC3)ccc21,99,-1,2,-26,133*,1.1
Cc1ccc(NC(=O)CSCc2ccco2)cc1,129*,32,-31,6,103,2
Clc1cnc(N/N=C/c2cccs2)c(Cl)c1,134*,70,-38,-6,107,2
Cc1cc(C)nc(NC(=O)/C=C/c2ccc3c(c2)OCO3)c1,135*,100,-40,-1,99,3.3*
CN(CCc1ccccn1)C(=O)CCC1CCCN(C(=O)c2ccc3c(c2)OCCO3)C1 (stereo not drawn),101,1,-2,11,100,1
CCCCOc1ccc(-c2ncc(C(=O)O)c(C)n2)cc1,136*,165*,-39,6,99,4.3*
COC(=O)c1ccc2nc(-c3ccc4c(c3)OCO4)cn2c1,39,90,66*,89*,25,5*
Cc1ccc(-n2c(O)c(C=NCc3ccccn3)c3ccccc3c2=O)cc1C,100,3,-1,15,87,0.64
CCOC(=O)/C(C#N)=C/Nc1ccccc1OC,145*,32,-50,-3,109,2.5
COc1ccc(NC(=S)N(CCc2nc3cc(C)c(C)cc3[nH]2)Cc2cccnc2)cc1,96,5,5,10,98,0.99
O=C(Nc1ccc(Nc2ccccc2)cc1)N1CCOCC1,100,-11,0,3,99,1.5
CC(Oc1ccc(Cl)cc1Cl)c1nc(-c2ccc(NC(=O)c3ccccn3)cc2)no1 (stereo not drawn),129*,147*,-32,35,74,1.3
CCCC(=O)NCc1nc2ccccc2n1C,99,-20,1,8,95,1.5
O=[N+]([O-])c1ccc2nc(/C=C/c3ccc(Cl)cc3)[nH]c2c1,83,136*,19,20,86,0.97
O=C1NC(=O)/C(=C\c2ccc(OCc3cccc(C(=O)O)c3)c(Cl)c2)N1,33,79,71*,73*,42,1.1
Cc1scc(C(=O)N/N=C/c2ccsc2)c1C,140*,69,-43,7,93,4.6*
